# Compound activity deposited in PubChem BioAssay by The Scripps Research Institute Molecular Screening Center.
# A selection: hits, their analogues and other compounds. The true share with any hit is near 2.3%.
# TAAR1 ag: human TAAR1 agonism; CHO RD-HGA16 TAAR1, Fluo-8 calcium fluorescence; vehicle wells 0%, saturating PEA agonist 100%; 360,000 tested, 0.99% active; activation, % at 3 µM; Q96RJ0;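 active = activation above the mean activation of all test compounds in the run plus 3 SD, cut at about 38% in these data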
#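 System: CHO RD-HGA16 cells carrying human TAAR1 plus Gα16; Incubation: 17-24 h seeding, 75 min 37 °C dye, 30 min RT; Measured by: Fluo-8 fluorescence, 5 s baseline then 140 s kinetic read; Control set: DMSO and PEA EC100; Replication: single well for each compound.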
# TAAR1 antagonist: antagonists of human TAAR1; AID 624466; inhibition, % at 3 µM; CHO RD-HGA16 TAAR1, Fluo-8 calcium fluorescence, antagonist; Q96RJ0; 360,000 tested, 1.5% active;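 active = inhibition above a per-plate cutoff, the mean inhibition of test compounds on that plate plus 3 SD, cut at about 49% in these data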;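 also: 0% = DMSO plus EC80 beta-PEA response and 100% = DMSO alone without agonist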
#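 Test system: RD-HGA16 CHO cells with stable hTAAR1 and Gα16 / Probe or stimulus: EC80 β-phenethylamine stimulus / Times: seeding 17-24 h prior, 75-min 37 °C, 30-min RT dye loading / Detection: Fluo-8 calcium-sensitive fluorescence / Read-out basis: % inhibition scaled between DMSO and EC80 PEA controls / Repeats: singlicate, one well per test compound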
# OXTR agonist: agonists of human oxytocin receptor; P30559; CHO-OTR cells, Fluo-8 calcium fluorescence; normalized: DMSO 0%, oxytocin 100%; activation, % at 3 µM; 320,000 tested, 0.32% active;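 active = activation above the mean of all tested compounds plus 3 SD, cutoff set per screening run, cut at about 20% in these data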;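 also: peak over basal fluorescence ratio from a 100 s FLIPR kinetic read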
# V1aR counter: activates human V1a receptor in oxytocin agonist counter-screen; P37288; CHO-V1R cells, Fluo-8 calcium fluorescence, agonist mode; 0% DMSO, 100% 3 nM vasopressin; activation, % at 3 µM; 320,000 tested, 0.25% active; AID 2797;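 active = activation above the mean activation of all tested compounds plus 3 SD, per screening run, cut at about 20% in these data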;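 also: signal is peak over basal fluorescence ratio across a 100 second FLIPR read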
# Target sequence (P37288 whole entry, looked up): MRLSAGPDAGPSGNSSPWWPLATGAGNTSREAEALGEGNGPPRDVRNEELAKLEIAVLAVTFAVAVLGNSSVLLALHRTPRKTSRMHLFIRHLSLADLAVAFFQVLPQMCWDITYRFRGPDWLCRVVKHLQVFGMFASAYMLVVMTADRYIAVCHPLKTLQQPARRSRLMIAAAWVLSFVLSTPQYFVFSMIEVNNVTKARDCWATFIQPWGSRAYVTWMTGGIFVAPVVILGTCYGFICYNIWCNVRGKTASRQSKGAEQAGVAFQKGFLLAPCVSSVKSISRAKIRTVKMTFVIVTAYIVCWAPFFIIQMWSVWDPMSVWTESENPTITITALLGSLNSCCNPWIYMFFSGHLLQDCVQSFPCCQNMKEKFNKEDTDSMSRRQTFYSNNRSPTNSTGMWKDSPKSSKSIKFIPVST
# OXTR potentiator: potentiators of human oxytocin receptor. P30559. CHO-OTR cells, Fluo-8 calcium fluorescence, potentiator mode; 0% = oxytocin EC15, 100% = EC100. activation, % at 3 µM. 320,000 tested, 0.061% active. AID 2445;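 active = activation above that plate's cutoff, the mean activation of tested compounds plus 3 SD, cut at about 6.6% in these data, passing the limit was not always enough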;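 also: 100% uses oxytocin at 75 nM as the full agonist control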
#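 Assay system: CHO-OTR cells, human receptor / Also added: oxytocin at about EC15, sub-maximal agonist stimulus / Dosing: single dose, 3.0 µM nominal final compound concentration / Incubation: 6 min pre-incubation, 100 s read / Technique: Fluo-8 calcium dye fluorescence / Read-out: % activation vs EC15 and EC100 oxytocin / Benchmarks: EC15 oxytocin low, 75 nM oxytocin high / Replicates: singlicate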
# TAAR1 ag conf: human TAAR1 agonism, confirmed. shares compounds with TAAR1 ag. CHO RD-HGA16 TAAR1, Fluo-8 calcium fluorescence; scaled: DMSO 0%, maximal phenethylamine 100%. activation, % at 3 µM. 2,400 tested, 82% active. AID 651783;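 active = activation above a cutoff set at the run's mean compound activation plus 3 SD, cut at about 39% in these data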
# Ga16 ag counter: counter-screen for TAAR1 agonists: nonselective agonists in parental cells; CHO-Ga16 parental, Fluo-8 calcium fluorescence; normalized to maximal ATP response, DMSO zero; AID 651787; activation, % at 3 µM; shares compounds with TAAR1 ag; 2,400 tested, 50% active;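 active = activation above the run cutoff, the mean activation over all tested wells plus 3 SD, cut at about 12% in these data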;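 also: 0% = DMSO wells and 100% = maximal ATP response on the peak over basal ratio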
# TAAR1 desensitize: counter-screen for human TAAR1 agonists: agonists that desensitize TAAR1; 2,400 tested, 46% active; shares compounds with TAAR1 ag; CHO RD-HGA16 hTAAR1, Fluo-8 calcium, beta-PEA response inhibition; AID 651951; inhibition, % at 3 µM;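 active = inhibition above the run cutoff, the mean inhibition of all test compounds plus 3 SD, cut at about 49% in these data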;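 also: beta-PEA stimulus applied at its EC80; loss of beta-PEA calcium signal after compound pretreatment read as receptor desensitization; 0% = DMSO with beta-PEA at EC80 and 100% = DMSO alone without agonist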
# Ga16 antag count: nonselective Ga16 antagonism, counter-screen | shares compounds with TAAR1 ag | CHO-Ga16 ATP-induced calcium, Fluo-8 fluorescence | inhibition, % at 3 µM | 2,400 tested, 39% active;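 active = inhibition above the plate's mean compound inhibition plus 3 SD, computed per plate, cut at about 22% in these data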;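 also: 0% = EC80 ATP with DMSO and 100% = DMSO wells without ATP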
# Numbers without * were called inactive; / = no result shown.
SMILES,TAAR1 ag,TAAR1 antagonist,OXTR agonist,V1aR counter,OXTR potentiator,TAAR1 ag conf,Ga16 ag counter,TAAR1 desensitize,Ga16 antag count
COC(=O)C1=C(C)N(Cc2cccc(C(F)(F)F)c2)C(=NCC2CC2)NC1c1cccc(F)c1 (centres undefined),131*,97*,/,/,/,104*,70*,92*,81*
COc1ccccc1CCNC(=O)C(=O)NCC1OCCN1S(=O)(=O)c1ccc(C)cc1 (centres undefined),63*,37,0,1,-5,76*,2,58*,5
Cc1cc(N2CCCC2)c(F)cc1/C=C\[N+](=O)[O-],193*,81*,/,/,/,61*,68*,60*,70*
O=C(O)c1ccc(N/N=C/C=C/c2ccccc2[N+](=O)[O-])cc1,66*,48,7,5,-3,51*,21*,53*,36*
CCCCc1c(-c2ccccc2OC)ncn1CCc1ccccc1,61*,34,/,/,/,77*,12*,66*,27*
CN(C)C(=O)[C@@H]1C[C@H]1[C@@H](NC(=O)OCc1ccccc1)c1ccccc1,3,3,2,0,-8,/,/,/,/
Cc1ccc(C)c(Cn2c3ccccc3c3cnn(CC(=O)NCCCN4CCCCC4)c(=O)c32)c1,2,9,0,1,0,/,/,/,/
CC(=O)Nc1cccc(C(=O)N/N=C/c2ccccc2F)c1,5,10,1,0,-9,/,/,/,/
O=C(/C=C/c1ccco1)Nc1ccccc1N1CCCCC1,6,-2,-2,0,2,/,/,/,/
O=C(/C=C/c1ccccc1)Nc1cccnc1Oc1ccccc1F,2,18,-2,-1,-2,/,/,/,/
COc1cc(OC)nc(Nc2nc(C(N)Cc3ccccc3)cs2)n1 (centres undefined),18,-7,/,/,/,/,/,/,/
Cc1cc2cc(CNC(=O)C3CCCC3)ccc2n1C,1,-28,1,4,-7,/,/,/,/
NC(N)=N/N=C/c1ccc(Br)cc1,58*,9,3,2,-8,80*,10,43,2
COC(=O)c1cnc(Nc2nc(C(N)c3ccccc3Cl)cs2)nc1C(F)(F)F (centres undefined),60*,41,/,/,/,68*,36*,29,28*
O=c1c2ccccc2sn1-c1ccccc1,55*,50*,5,6,-16,38*,27*,29,32*
O=C(CN1C(=O)NC2(CCCC2)C1=O)OCc1ccc(Br)cc1,-3,2,0,1,-6,/,/,/,/
Cc1cccc(NC(=O)N2CCc3ccccc3C2)c1C,80*,52*,/,/,/,80*,1,29,-4
CCCCCCc1cc2cc(-c3nnc(-c4ccccc4OC)o3)c(=O)oc2cc1O,21,28,13,13,-5,/,/,/,/
CC1=CC(C)(C)N2C(=O)C3(SCC(=O)N3c3ccc(F)cc3)c3cc(C)cc1c32 (centres undefined),54*,34,4,10,-6,39*,25*,27,28*
CC1(C)CC(NC(=O)c2cc(S(=O)(=O)N3CCOCC3)c(Cl)cc2Cl)CC(C)(C)N1,3,-35,1,0,-3,/,/,/,/
COC(=O)c1c(-c2ccccc2)c[nH]c1C,1,-15,0,0,-6,/,/,/,/
CCN(CC)CCCN1C(=O)CSC1c1ccc([N+](=O)[O-])cc1 (centres undefined),52*,7,0,0,-3,1,2,9,4
O=C1NC(Cc2ccc(O)cc2)c2nc3cc(F)c(F)cc3c(=O)n2-c2cc3ccccc3cc21 (centres undefined),2,38,/,/,/,/,/,/,/
CCc1nc2cc3sc(CC)nc3cc2s1,-1,-39,-2,-1,-3,/,/,/,/
C=CCC[C@H](Cc1ccc(F)cc1)C(=O)OC[C@H](Cc1c[nH]c2ccccc12)NC(=O)[C@H](CC=C)CC(=O)N(CCO)Cc1ccccc1,2,29,3,1,-5,/,/,/,/
SMILES,TAAR1 ag,TAAR1 antagonist,OXTR agonist,V1aR counter,OXTR potentiator,TAAR1 ag conf,Ga16 ag counter,TAAR1 desensitize,Ga16 antag count
O=C(c1cc(-c2ccccc2)nc2ccccc12)N1CCCC1,4,-16,2,3,2,/,/,/,/
O=C(NCCc1ccccc1)c1ccc(=O)oc1,61*,8,0,1,-21,67*,14*,12,4
CCOC(=O)c1cn(Cc2ccccc2)c(C(=O)OC(C)(C)C)c1O,82*,68*,52*,28*,-19,73*,56*,70*,57*
O=C(c1cc(S(=O)(=O)N2CCOCC2)ccc1Cl)N1CCc2ccccc2C1,1,-4,0,1,-12,/,/,/,/
COc1cc(/C=N/NC(=O)c2cc(-c3ccccc3)nc3ccccc23)ccc1O,11,35,-1,3,-14,/,/,/,/
COc1ccc(N2CCN(C(=O)c3ccc(CS(=O)(=O)c4ccc(OC)cc4)o3)CC2)cc1,1,4,1,3,5,/,/,/,/
COc1ccccc1COc1ccc2c(C)c(CC(=O)O)c(=O)oc2c1C,4,-16,-1,1,-11,/,/,/,/
Cc1cc(=O)[nH]c(SCC(=O)NCCc2ccccc2)n1,/,/,0,0,3,/,3,/,13
O=C(Nc1ccccc1)c1ccc(COc2ccccc2)cc1,-1,3,-1,0,0,/,/,/,/
Cc1ccc(NC(=O)c2ccc(S(=O)(=O)N3CCCCC3)cc2)cc1,48*,-11,0,2,-6,1,4,10,11
O=C(NCCc1ccccc1)Nc1ccc(Cl)cc1,47*,37,1,4,-6,46*,21*,42,28*
CCc1c(C(=O)NCCc2cccc(C)c2)[nH]c(C)c1C(C)=O,68*,26,5,6,-4,53*,9,26,24*
Cc1cc(C)nc(/N=C(\N)Nc2ccc(S(N)(=O)=O)cc2)n1,3,5,0,0,-12,/,/,/,/
CCOC(=O)C1=C(COC(=O)/C=C/c2ccc(Cl)cc2)NC(=O)NC1C (centres undefined),6,39,0,0,2,/,/,/,/
